Measured values taken from ChEMBL document CHEMBL1141642, “Rate enhancement of the oxidative folding of lysozyme by the use of aromatic thiol containing redox buffers” (Bioorg Med Chem, 2008).

Legend:
Gallus gallus [1] = organism: Gallus gallus; assay: Effect on reduced chicken lysozyme folding activity assessed as maximal activity at 15 mM at pH 6; design: scale not given: the % may be the effect or the level left
How it was run: (§1)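 Denatured reduced lysozyme (DTE-reduced in 6 M GdnHCl, desalted) diluted 100-fold to 7 µM (0.1 mg/mL) into deoxygenated 0.1 M Bis–Tris pH 6.0, 1 mM EDTA, 0.5 M GdnHCl, 0.2 mM GSSG plus aromatic thiol, 25 °C. Aliquots assayed over time by lysis of M. lysodeikticus (450 nm light scattering, 2 min slope). Curves fit to y=A(1−e^−kt), A = maximal %activity; at least four assays on separate days, standard deviation.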

[2] = Dissociation constant, pKa of the compound; assay type: physicochemical
Gallus gallus [3] = organism: Gallus gallus; assay: Effect on reduced chicken lysozyme folding activity assessed as maximal activity at 20 mM at pH 7; design: scale not given: the % may be the effect or the level left
How it was run: (§2)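 Denatured reduced lysozyme diluted 100-fold to 7 µM into deoxygenated 0.1 M Bis–Tris propane pH 7.0, 1 mM EDTA, 0.5 M GdnHCl, 0.2 mM GSSG plus aromatic thiol, 25 °C. Timed aliquots assayed for lytic activity on M. lysodeikticus (decrease in 450 nm scattering over 2 min). Fit to y=A(1−e^−kt), A = maximal %activity; at least seven independent assays on separate days.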

Gallus gallus [4] = organism: Gallus gallus; assay: Effect on reduced chicken lysozyme folding activity assessed as maximal activity at 15 mM at pH 7; design: scale not given: the % may be the effect or the level left; how it was run: as §2
Gallus gallus [5] = organism: Gallus gallus; assay: Effect on reduced chicken lysozyme folding activity assessed as maximal activity at 8 mM at pH 6; design: scale not given: the % may be the effect or the level left; how it was run: as §1
Gallus gallus [6] = organism: Gallus gallus; assay: Effect on reduced chicken lysozyme folding activity assessed as maximal activity at 8 mM at pH 7; design: scale not given: the % may be the effect or the level left; how it was run: as §2
Gallus gallus [7] = organism: Gallus gallus; assay: Effect on reduced chicken lysozyme folding activity assessed as maximal activity at 20 mM at pH 6; design: scale not given: the % may be the effect or the level left; how it was run: as §1

O=S(=O)(O)c1ccc(S)cc1 showed an Activity (Gallus gallus [1]) of 50%, a pKa [2] of 5.7 and an Activity (Gallus gallus [3]) of 62%.

With O=P(O)(O)Cc1ccc(S)cc1 the pKa [2] was 6.6, the Activity (Gallus gallus [4]) was 67% and the Activity (Gallus gallus [5]) was 67%.

For O=C(O)Cc1ccc(S)cc1, the Activity (Gallus gallus [6]) was 45% and the Activity (Gallus gallus [5]) was 16%.

C[N+](C)(C)Cc1ccc(S)cc1 showed a pKa [2] of 5.5, an Activity (Gallus gallus [3]) of 72% and an Activity (Gallus gallus [7]) of 85%.

Work on O=C(O)c1ccc(S)cc1 yielded a pKa [2] of 5.95, an Activity (Gallus gallus [6]) of 70% and an Activity (Gallus gallus [5]) of 60%.
